Test results taken from ChEMBL document CHEMBL4334468, “Exploring Mitochondria-Mediated Intrinsic Apoptosis by New Phytochemical Entities: An Explicit Observation of Cytochrome c Dynamics on Lung and Melanoma Cancer Cells” (J Med Chem, 2019).
Active and inactive are the calls of the source. The rule behind the calls is not given here.

Legend:
Format in all cases: functional, cell-based
A549 [1] = assay: Induction of morphological changes in human A549 cells at 20 uM by phase contrast microscopy
A549 [2] = assay: Induction of apoptosis in human A549 cells at 1 uM by APOP assay
Outline: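 APOPercentage dye uptake in treated A549 cells, which stain purple-red in early apoptosis when phosphatidylserine is translocated. Accumulated dye was then quantified against unstained untreated controls.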

A549 [3] = assay: Antimetastatic activity in human A549 cells assessed as inhibition of cell migration rate at 1 nM incubated up to 24 hrs by scratch wound healing assay
Outline: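 Scratch wound healing assay. The cell-free zone was followed over time up to 24 h, with untreated control wells as reference. Closure was quantified as migration rate.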

A549 [4] = assay: Induction of apoptosis in human A549 cells assessed as increase in caspase-2 levels at 1 uM incubated for 12 hrs by spectrofluorometry
A549 [5] = assay: Induction of apoptosis related protein expression in human A549 cells assessed as increase in Cyt-c expression at 20 uM incubated for 12 hrs by apoptosis antibody array

Question: `COc1cc(C2Oc3cc(-c4cc(=O)c5c(O)cc(O)cc5o4)ccc3OC2/C=C2\C(=O)ON=C2c2ccc(Cl)cc2)ccc1O` (stereo not given) was tested. Which Activity (A549 [1]) did it give?
Answer: Active

Question: And the Activity (A549 [2])?
Answer: Active

Question: What about the Activity (A549 [3]) of the same compound?
Answer: Active

Question: And the Activity (A549 [4])?
Answer: Active

Question: And the Activity (A549 [5])?
Answer: inactive
